High-throughput results deposited in PubChem BioAssay by several laboratories.
This is a sample that favours compounds with a hit; in the whole collection about 4.3% have one here.
MC4R antag cAMP: MC4R antagonists of cAMP signaling, primary screen, cell-based, TR-FRET, antagonist arm of biased-ligand search; Melanocortin receptor 4 (Homo sapiens), P32245; MC4R-expressing cells, MTII-stimulated cAMP, LANCE TR-FRET; inhibition, % at 6.5 µM; 360,000 compounds, 0.48% hits;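 active means inhibition above its plate's cutoff, the mean of tested wells on that plate plus 3 SD, cut at about 29% in these data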;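 further: 0% = Melanotan II alone and 100% = Melanotan II plus saturating MCL0020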
Target sequence (P32245 whole entry, looked up): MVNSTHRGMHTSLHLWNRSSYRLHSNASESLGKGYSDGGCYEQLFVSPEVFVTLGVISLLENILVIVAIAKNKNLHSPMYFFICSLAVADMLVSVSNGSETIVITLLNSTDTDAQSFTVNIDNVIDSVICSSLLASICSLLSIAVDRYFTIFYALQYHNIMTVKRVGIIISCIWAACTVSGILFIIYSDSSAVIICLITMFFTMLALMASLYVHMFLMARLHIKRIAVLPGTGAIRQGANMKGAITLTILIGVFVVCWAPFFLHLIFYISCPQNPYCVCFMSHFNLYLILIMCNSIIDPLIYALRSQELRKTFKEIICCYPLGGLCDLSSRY
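system = U2OS cells with stable human MC4R expression | also added = Melanotan II challenge after compound preincubation | dosing = one concentration, 6.5 µM nominal | incubation = compound 30 min, challenge 1 h, detection 1 h | measured by = TR-FRET with Eu-cAMP and labeled anti-cAMP, 671 nm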
MC4R barr agon: MC4R agonists recruiting beta-arrestin, primary screen, cell-based, luminescence, agonist arm of biased-ligand search. Melanocortin receptor 4 (Homo sapiens), P32245. U2OS MC4R beta-arrestin complementation; percent of melanotan II response, DMSO zero. activation, % at 8.9 µM. 360,000 compounds, 0.98% hits;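 active means activation above a per-plate cutoff, the mean activation of sample wells on that plate plus 3 SD, cut at about 8% in these data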
B2AR ag: beta2AR agonists driving receptor internalization, primary screen, cell-based, FAP fluorogen, flow cytometry; Beta-2 adrenergic receptor (Homo sapiens), P07550; Am2.2-beta2AR cells; response, % (test concentration not listed); 340,000 compounds, 0.43% hits; AID 504454, 2011;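 active means response above a set limit, near 3 SD of response in nonfluorescent compounds, cut at about 42% in these data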
HTR2A ag: mouse Htr2a agonists via beta-arrestin recruitment, primary screen, cell-based, luminescence | 5-hydroxytryptamine receptor 2A (Mus musculus), P35363 | 360,000 compounds, 0.66% hits | activation, % at 7.6 µM | CHO-K1 mHTR2A beta-arrestin complementation; percent of 30 µM serotonin response | AID 624169, 2012;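 active means activation above a run cutoff, the mean activation of all tested compounds plus 3 SD, cut at about 14% in these data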;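 further: 0% = plate median of compound wells and 100% = 30 µM serotonin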
TAAR1 antagonist: human TAAR1 antagonists, primary screen, Fluo-8 calcium fluorescence, CHO RD-HGA16 cells; inhibition, % at 3 µM; AID 624466, 2012; antagonist; 360,000 compounds, 1.5% hits; Trace amine-associated receptor 1 (Homo sapiens), Q96RJ0;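 active means inhibition above a per-plate cutoff, the mean inhibition of test compounds on that plate plus 3 SD, cut at about 49% in these data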;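 further: 0% = DMSO plus EC80 beta-PEA response and 100% = DMSO alone without agonist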
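Test system: RD-HGA16 CHO cells with stable hTAAR1 and Gα16 / Probe or stimulus: EC80 β-phenethylamine stimulus / Times: seeding 17-24 h prior, 75-min 37 °C, 30-min RT dye loading / Detection: Fluo-8 calcium-sensitive fluorescence / Read-out basis: % inhibition scaled between DMSO and EC80 PEA controls / Repeats: singlicate, one well per test compound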
TAAR1 agonist: human TAAR1 agonists, primary screen, Fluo-8 calcium fluorescence, CHO RD-HGA16 cells; activation, % at 3 µM; 360,000 compounds, 0.99% hits; vehicle wells 0%, saturating PEA agonist 100%; Trace amine-associated receptor 1 (Homo sapiens), Q96RJ0;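 active means activation above the mean activation of all test compounds in the run plus 3 SD, cut at about 38% in these data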
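Assay system: CHO-derived RD-HGA16 cells with stable Gα16 and human TAAR1; timing: 17-24 h seeding, 75 min 37 °C dye, 30 min RT; read-out: % activation from peak over basal fluorescence ratio, DMSO-to-PEA scaled; measured by: kinetic Fluo-8 calcium fluorescence; benchmarks: low control DMSO, high control PEA (EC100); doses: 3 µM single concentration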
TAAR1 nonsel count: nonselective antagonists in TAAR1 counter-screen cells, counter-screen for hTAAR1 antagonist project, cell-based, fluorescence, calcium. counterscreen cell line, antagonist mode. AID 651780, 2012. 2,400 compounds, 77% hits. shares compounds with TAAR1 antagonist. inhibition, % at 3 µM; in the data active means inhibition above about 22%;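 further: CHO-Ga16 host cells stimulated with ATP at an EC80 level; 0% = agonist EC80 plus vehicle and 100% = vehicle without agonist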
TAAR1 antag conf: human TAAR1 antagonists, retest of hits, confirmation, cell-based, fluorescence | shares compounds with TAAR1 antagonist | AID 651785, 2012 | 2,400 compounds, 40% hits | inhibition, % at 3 µM | TAAR1-expressing cells, fluorescence antagonist read-out; in the data active means inhibition above about 49%;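 further: CHO-Ga16 host cells challenged with agonist PEA near its EC80; 0% = agonist at EC80 plus vehicle and 100% = vehicle with no agonist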
Ga16 nonsel ag: calcium activation in Ga16-expressing cells, counter-screen for TAAR1 antagonist project, cell-based, fluorescence | shares compounds with TAAR1 antagonist | agonist counterscreen | activation, % at 3 µM | 2,400 compounds, 18% hits | AID 651953, 2012; in the data active means activation above about 12%;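 further: 0% = vehicle wells and 100% = saturating stimulus response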
TAAR1 ag count: TAAR1 activation by candidate antagonists – cell-based, fluorescence, counter-screen for TAAR1 antagonist project | shares compounds with TAAR1 antagonist | activation, % at 3 µM | AID 651955, 2012 | hTAAR1 cell line, agonist mode | 2,400 compounds, 2% hits; in the data active means activation above about 37%;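 further: CHO cells stably expressing TAAR1 with calcium dye readout; 0% = DMSO vehicle and 100% = full agonist response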
The depositor's hits bear a star.

How did COc1ccccc1N(Cc1ccccc1)S(=O)(=O)c1cccc(C(=O)Nc2ccccn2)c1 do in these assays?
MC4R antag cAMP: 14.9; MC4R barr agon: -2.4; B2AR ag: 4.0; HTR2A ag: 1.1; TAAR1 antagonist: 74.6*; TAAR1 agonist: 0.1; TAAR1 nonsel count: 17.0; TAAR1 antag conf: 39.4; Ga16 nonsel ag: 4.9; TAAR1 ag count: 8.7

What do the screens show for `Cc1cccc(OC(=O)c2ccc3c(=O)n4c(nc3c2)CCC4)c1`?
MC4R antag cAMP: -8.1; MC4R barr agon: 1.9; HTR2A ag: 10.2; TAAR1 antagonist: 2.0; TAAR1 agonist: 8.0

What do the screens show for `CCOC(=O)C1=C(COC(=O)Cc2ccc(Cl)cc2)NC(=O)NC1C` (configuration not stated)?
MC4R antag cAMP: 6.8; MC4R barr agon: -1.2; B2AR ag: 6.7; HTR2A ag: 1.9; TAAR1 antagonist: 60.2*; TAAR1 agonist: 16.9; TAAR1 nonsel count: 24.6*; TAAR1 antag conf: 41.7; Ga16 nonsel ag: 7.5; TAAR1 ag count: 4.7

Results for CCCCN(CCCC)Cc1cc(=O)oc2cc(C)c(Cl)cc12 ?
HTR2A ag: 3.6; TAAR1 antagonist: -10.9; TAAR1 agonist: 15.2

Results for CCOC(=O)C1=C(COC(=O)/C=C/c2ccc(O)c(OC)c2)NC(=O)NC1C (configuration not stated) ?
MC4R antag cAMP: 4.3; MC4R barr agon: -3.2; B2AR ag: 22.0; HTR2A ag: -5.8; TAAR1 antagonist: 61.9*; TAAR1 agonist: 25.9; TAAR1 nonsel count: 28.4*; TAAR1 antag conf: 51.2*; Ga16 nonsel ag: 12.9*; TAAR1 ag count: 19.7

Results for COc1ccc2nc(N3C(=O)C(O)=C(C(=O)c4ccco4)C3c3ccc(OC)c(OC)c3)sc2c1 (configuration not stated) ?
MC4R antag cAMP: 15.9; MC4R barr agon: -0.3; HTR2A ag: 5.3; TAAR1 antagonist: -5.8; TAAR1 agonist: 0.2

Results for CC1CCC2(CC1)NC(=O)N(CC(=O)NC1CCCCC1C)C2=O (configuration not stated) ?
MC4R antag cAMP: 4.9; MC4R barr agon: -1.2; B2AR ag: -2.3; HTR2A ag: 3.4; TAAR1 antagonist: 0.3; TAAR1 agonist: -0.7

Results for Cc1cccc(N(C)S(=O)(=O)c2c[nH]c3ccc([N+](=O)[O-])cc23)c1 ?
MC4R antag cAMP: 7.8; MC4R barr agon: -1.5; B2AR ag: -0.3; HTR2A ag: 1.7; TAAR1 antagonist: 56.6*; TAAR1 agonist: 3.7; TAAR1 nonsel count: 31.7*; TAAR1 antag conf: 43.4; Ga16 nonsel ag: 4.7; TAAR1 ag count: 1.1
